Experimental findings from ChEMBL document CHEMBL1148329, “Synthesis and structure-activity studies on N-[5-(1H-imidazol-4-yl)-5,6,7,8-tetrahydro-1-naphthalenyl]methanesulfonamide, an imidazole-containing alpha(1A)-adrenoceptor agonist” (J Med Chem, 2004) are described below.

For assay [1], the target named is Alpha adrenergic receptor 1A and 1D (Rattus norvegicus) (UniProt P23944+P43140). Nature of the assay: Selectivity is ratio of pKi (binding affinity) of Alpha-1D to that of alpha1A. Format: protein assay.
For assay [2], the target named is Alpha adrenergic receptor 1A and 1B (Rattus norvegicus) (UniProt P15823+P43140). In words: Selectivity is ratio of pKi (binding affinity) of alpha-1B receptor to that of alpha-1A receptor. Type of assay: protein assay.
Assay [3] concerns the target T1, Alpha-1D adrenergic receptor (Rattus norvegicus, UniProt P23944).
T1 sequence (P23944 whole entry): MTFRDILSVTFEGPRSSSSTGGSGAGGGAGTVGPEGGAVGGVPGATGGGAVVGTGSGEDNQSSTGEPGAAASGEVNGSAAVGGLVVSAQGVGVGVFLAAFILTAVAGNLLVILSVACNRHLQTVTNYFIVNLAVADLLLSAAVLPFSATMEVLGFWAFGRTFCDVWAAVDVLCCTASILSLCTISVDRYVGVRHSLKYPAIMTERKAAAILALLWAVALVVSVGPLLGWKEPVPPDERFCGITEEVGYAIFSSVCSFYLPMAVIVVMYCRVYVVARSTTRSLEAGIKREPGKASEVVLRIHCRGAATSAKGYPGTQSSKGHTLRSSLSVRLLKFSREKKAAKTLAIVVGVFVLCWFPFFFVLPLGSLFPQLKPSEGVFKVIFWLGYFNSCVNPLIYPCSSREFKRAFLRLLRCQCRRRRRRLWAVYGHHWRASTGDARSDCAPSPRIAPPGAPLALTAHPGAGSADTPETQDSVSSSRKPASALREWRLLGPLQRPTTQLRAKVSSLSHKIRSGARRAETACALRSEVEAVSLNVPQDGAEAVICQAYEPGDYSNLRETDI
In words: In vitro binding affinity towards alpha-1D adrenergic receptor of rat clone in radioligand binding assay. A digest of the protocol:
(§1)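 Radioligand binding at α1 subtypes: α1A from rat submaxillary gland, α1B hamster clone, α1D rat clone. Run essentially per an earlier method.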

Assay [4] concerns the target T2, Alpha-1A adrenergic receptor (Rattus norvegicus, UniProt P43140).
T2 sequence (P43140 whole entry): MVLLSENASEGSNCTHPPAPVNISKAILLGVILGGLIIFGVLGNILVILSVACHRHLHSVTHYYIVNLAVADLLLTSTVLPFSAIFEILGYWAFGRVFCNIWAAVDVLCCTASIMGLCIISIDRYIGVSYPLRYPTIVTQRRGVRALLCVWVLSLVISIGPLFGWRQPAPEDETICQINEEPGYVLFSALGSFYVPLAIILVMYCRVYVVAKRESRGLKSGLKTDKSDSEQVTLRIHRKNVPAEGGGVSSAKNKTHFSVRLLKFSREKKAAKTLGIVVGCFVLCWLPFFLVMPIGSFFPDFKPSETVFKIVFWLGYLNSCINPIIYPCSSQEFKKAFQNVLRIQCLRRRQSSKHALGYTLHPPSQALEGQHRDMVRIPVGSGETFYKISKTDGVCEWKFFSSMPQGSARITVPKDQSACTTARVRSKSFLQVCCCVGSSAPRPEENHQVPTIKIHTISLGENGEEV
In words: In vitro binding affinity towards alpha-1A adrenergic receptor of rat submaxillary gland in radioligand binding assay. The method, boiled down: as §1

For assay [5], the target named is T3, Alpha-1B adrenergic receptor (Mesocricetus auratus, UniProt P18841).
T3 sequence (P18841 whole entry): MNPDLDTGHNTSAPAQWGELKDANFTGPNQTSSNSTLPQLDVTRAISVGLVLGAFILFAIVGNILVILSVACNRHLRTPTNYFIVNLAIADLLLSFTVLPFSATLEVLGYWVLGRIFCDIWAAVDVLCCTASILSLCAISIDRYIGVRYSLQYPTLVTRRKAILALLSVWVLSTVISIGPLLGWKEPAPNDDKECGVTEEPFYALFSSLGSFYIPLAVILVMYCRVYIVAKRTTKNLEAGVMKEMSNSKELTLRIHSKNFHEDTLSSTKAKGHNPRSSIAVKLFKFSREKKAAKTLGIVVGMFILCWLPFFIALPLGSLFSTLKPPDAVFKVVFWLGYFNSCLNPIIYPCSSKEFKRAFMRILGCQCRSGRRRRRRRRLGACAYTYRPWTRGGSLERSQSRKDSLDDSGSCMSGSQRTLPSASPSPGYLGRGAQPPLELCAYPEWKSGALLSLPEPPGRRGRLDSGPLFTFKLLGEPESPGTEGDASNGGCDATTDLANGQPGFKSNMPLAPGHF
Nature of the assay: In vitro binding affinity towards alpha-1B adrenergic receptor of hamster clone in radioligand binding assay. Type of assay: single protein. A digest of the protocol:
as §1

The target in assay [6] is T4, Alpha-1A adrenergic receptor (Oryctolagus cuniculus) (UniProt O02824).
T4 sequence (whole entry): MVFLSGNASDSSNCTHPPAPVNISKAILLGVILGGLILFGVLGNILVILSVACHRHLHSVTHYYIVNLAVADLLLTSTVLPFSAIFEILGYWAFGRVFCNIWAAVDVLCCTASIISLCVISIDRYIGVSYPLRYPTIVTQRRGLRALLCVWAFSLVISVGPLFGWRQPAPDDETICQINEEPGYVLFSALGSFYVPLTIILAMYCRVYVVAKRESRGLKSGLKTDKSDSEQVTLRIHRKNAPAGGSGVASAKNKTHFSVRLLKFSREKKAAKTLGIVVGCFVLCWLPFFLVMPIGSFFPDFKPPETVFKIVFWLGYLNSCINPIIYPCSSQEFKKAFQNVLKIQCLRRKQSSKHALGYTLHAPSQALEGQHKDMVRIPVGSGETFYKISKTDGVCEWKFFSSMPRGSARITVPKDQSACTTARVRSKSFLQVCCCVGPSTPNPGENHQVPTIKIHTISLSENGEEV
In words: Efficacy relative to phenylephrine (PE) to constrict tissue containing the alpha-1A adrenergic receptor in rabbit urethra. Format: functional, tissue-based. The method, boiled down:
(§2)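 α1-agonist dose–response curves in isolated tissue: rabbit urethra (α1A), rat spleen (α1B), rat aorta (α1D). Agonist potency and efficacy read from the concentration–response curves.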

The species named for assay [7] is Canis familiaris. In words: Ratio of MAP ED delta20 to that of IUP ED delta5.
In assay [8] the test system is Canis familiaris. Nature of the assay: Uroselectivity was determined by measuring effective dose required for 20 mmHg increase of mean arterial pressure (MAP) in vivo in dog. Format: functional, Canis lupus familiaris, Artery. The method, boiled down:
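Dog model recording intraurethral pressure (IUP) and mean arterial pressure (MAP) simultaneously. Increasing iv doses given, maximal effect of each dose taken. Doses giving a 5 mmHg rise in IUP (ED Δ5) or 20 mmHg rise in MAP (ED Δ20) were calculated, in nmol/kg ± SEM, n ≥ 4 (2 or 3 where footnoted).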

The target of assay [9] is T4, Alpha-1A adrenergic receptor (Oryctolagus cuniculus). In words: Functional agonism of the compounds to constrict tissue containing the alpha-1A adrenergic receptor in rabbit urethra. Type of assay: tissue-based. The method, boiled down:
as §2

Alpha adrenergic receptor 1A and 1B (Rattus norvegicus), sequence (P15823 whole entry, looked up, one chain of several): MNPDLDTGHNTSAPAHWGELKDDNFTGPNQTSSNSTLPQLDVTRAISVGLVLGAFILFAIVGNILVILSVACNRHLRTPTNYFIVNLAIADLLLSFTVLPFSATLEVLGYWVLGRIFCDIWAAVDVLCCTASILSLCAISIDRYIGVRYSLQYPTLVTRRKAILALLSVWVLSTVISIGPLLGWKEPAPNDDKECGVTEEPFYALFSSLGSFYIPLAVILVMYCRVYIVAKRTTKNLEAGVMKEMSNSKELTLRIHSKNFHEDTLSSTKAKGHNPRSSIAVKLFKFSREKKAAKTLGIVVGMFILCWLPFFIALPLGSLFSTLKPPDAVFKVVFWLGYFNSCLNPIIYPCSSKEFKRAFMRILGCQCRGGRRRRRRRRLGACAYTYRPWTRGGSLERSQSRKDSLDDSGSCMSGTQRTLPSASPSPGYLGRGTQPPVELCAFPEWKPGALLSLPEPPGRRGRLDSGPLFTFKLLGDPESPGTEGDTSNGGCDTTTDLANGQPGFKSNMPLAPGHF

Regarding `CCCS(=O)(=O)Nc1cccc2c1CCCC2c1c[nH]cn1` (configuration not stated), the Selectivity in assay [1] and in assay [2] was over 6 throughout. Also, the Ki was over 10 µM in assay [3], 1.7 µM in assay [4] and over 10 µM in assay [5].

For `CCS(=O)(=O)Nc1cccc(Cc2c[nH]cn2)c1C`, the figures for the Selectivity in assay [1] and in assay [2] were 8 and 60, respectively. Also, the Efficacy in [6] stood at 69%. Besides, the results for the Ki in assay [3], in assay [4] and in assay [5] were 1 µM, 0.129 µM and 8.13 µM, respectively. The Ratio in the assay listed under Canis familiaris [7] turned out to be 5.6. Besides, the “ED delta20” value in the assay with Canis familiaris [8] is 202 nM/kg.

With `CCS(=O)(=O)Nc1cccc2c1COC2c1c[nH]cn1` (configuration not stated), the Selectivity in assay [1] and in [2] was 10 each time. The Ki in [3] and in [5] was over 10 µM in each case.

Turning to `Cn1cncc1C1CCCc2c(NS(C)(=O)=O)cccc21` (configuration not stated), the Ki in [3], in assay [4] and in assay [5] was over 10 µM in each case.

With `CCS(=O)(=O)Nc1cccc2c1CCCC2(O)c1c[nH]cn1` (configuration not stated), the Selectivity in [1] and in [2] was 1 throughout. In addition, the Ki in assay [3], in [4] and in assay [5] was over 10 µM in each case.

As for `CCS(=O)(=O)Nc1cc(C2CCCCC2)cc2c1CCCC2c1c[nH]cn1` (configuration not stated), the Selectivity in assay [1] was 2; in assay [2], 3.

For `CCS(=O)(=O)Nc1cccc2c1CCCC2c1c[nH]c(C)n1` (configuration not stated), the Selectivity in [1] and in [2] was over 10 in each case. The Ki in assay [3] and in assay [5] was over 10 µM in each case.

Consider `CCS(=O)(=O)Nc1cccc(-c2c[nH]cn2)c1`, for which the inhibition constant (Ki) in assay [3], in assay [4] and in [5] was over 10 µM throughout.

As to `CS(=O)(=O)Nc1ccc(O)c2c1CCCC2c1c[nH]cn1` (configuration not stated), the Selectivity in assay [1] and in assay [2] was over 14 each time. This molecule also registered an Efficacy in assay [6] of 34%. The Ki in [3] and in assay [5] was over 10 µM throughout. The pD2 in assay [9] worked out at 4.61.

Take `Cc1ccc(NS(C)(=O)=O)c2c1C(c1c[nH]cn1)CCC2` (configuration not stated): the Selectivity in assay [1] was 7; in assay [2] it was over 26. The molecule further registered an Efficacy in assay [6] of 35%. Besides, the Ki in [5] was over 10 µM. This molecule also had a pD2 in [9] of 4.4.

As to `CCS(=O)(=O)Nc1cc(F)cc2c1CCCC2c1c[nH]cn1` (configuration not stated), the values for the Selectivity in assay [1] and in [2] were 44 and over 121, respectively. Further, the Ki is 3.63 µM in assay [3], 0.0832 µM in assay [4] and over 10 µM in assay [5].

Turning to `CS(=O)(=O)Nc1ccc(Cl)c2c1CCCC2c1c[nH]cn1` (configuration not stated), the Selectivity in [1] is 6; in [2], over 20. Also, the Efficacy in assay [6] was found to be 41%. Moreover, the Ki in assay [5] is over 10 µM. In assay [9], this molecule yielded a pD2 of 4.35.

Regarding `CS(=O)(=O)Nc1cccc2c1CCCCC2c1c[nH]cn1` (configuration not stated), the Selectivity in assay [1] was 2; in assay [2], over 7. Further, in assay [6], the Efficacy is 17%. The molecule also returned a pD2 in assay [9] of 4.72.

For the molecule `CCS(=O)(=O)Nc1cccc(CC2CCCN2)c1` (configuration not stated), the Selectivity in assay [1] was 1; in [2], over 10. In assay [6], this molecule returned an Efficacy of 17%. In addition, the Ki is 0.501 µM in assay [3], 0.708 µM in [4] and over 10 µM in assay [5]. In assay [9], this molecule registered a pD2 of 4.44.

Consider `CC(C)S(=O)(=O)Nc1cccc2c1CCCC2c1c[nH]cn1` (configuration not stated), for which the results for the Selectivity in assay [1] and in assay [2] were 2 and over 9, respectively. In addition, the Efficacy in [6] stood at 74%. In addition, the inhibition constant (Ki) is 2.04 µM in assay [3], 1.15 µM in assay [4] and over 10 µM in [5]. The pD2 in assay [9] is 5.17.

On to `CC(c1cccc(NS(C)(=O)=O)c1)c1c[nH]cn1` (configuration not stated), for which the results for the Selectivity in assay [1] and in assay [2] were 1 and 10, respectively. Further, the Efficacy in assay [6] was 92%. The Ratio in the assay filed under Canis familiaris [7] stood at 3.4. For the same molecule, the Ki in assay [5] was over 10 µM. Moreover, in assay [9], the pD2 was 5.38. In the assay on Canis familiaris [8], the “ED delta20” value was 234 nM/kg.

Consider `CCS(=O)(=O)Nc1cccc(Sc2c[nH]cn2)c1`, for which the inhibitory constant (Ki) in assay [3], in assay [4] and in assay [5] was over 10 µM each time.

In the case of `CCS(=O)(=O)Nc1cccc(CC2CN=CN2)c1` (configuration not stated), the Ki in [3] is 6.46 µM; in assay [4], over 10 µM; in assay [5] it was 10 µM.

On to `CCS(=O)(=O)Nc1cccc2c1SCCC2c1c[nH]cn1` (configuration not stated), for which the Selectivity in [1] and in assay [2] was 10 each time. For the same molecule, the Ki in assay [3] and in [5] was over 10 µM throughout.

Regarding `CCS(=O)(=O)Nc1cccc(S(=O)(=O)c2c[nH]cn2)c1`, the Ki in [3], in [4] and in assay [5] was over 10 µM throughout.

As to `CCS(=O)(=O)Nc1cccc(NC2=NCCN2)c1`, the results for the Selectivity in assay [1] and in [2] were under 0.04 and over 3, respectively. For the same molecule, the inhibitory constant (Ki) was 0.355 µM in assay [3], 2.95 µM in assay [4] and over 10 µM in assay [5].

Take `CS(=O)(=O)Nc1ccc(F)c2c1CCCC2c1c[nH]cn1` (configuration not stated): the Selectivity in assay [1] is 10; in assay [2] it was over 32. Moreover, the Efficacy in assay [6] stood at 64%. In addition, in the assay listed under Canis familiaris [7], the Ratio worked out at 1. This molecule gave a Ki in assay [5] of over 10 µM. Also, the pD2 in assay [9] stood at 5.31. Also, the “ED delta20” value with Canis familiaris [8] was 632 nM/kg.

As for `CCS(=O)(=O)Nc1cccc2c1CCCC2CNC` (configuration not stated), the Selectivity in [1] and in assay [2] was over 7 each time. In addition, the Ki in assay [3] is over 10 µM; in [4] it was 1.38 µM; in [5] it was over 10 µM.

With `O=S(=O)(Nc1cccc2c1CCCC2c1c[nH]cn1)C1CC1` (configuration not stated), the values for the Selectivity in assay [1] and in [2] were 5 and over 19, respectively. Further, the Efficacy in [6] is 51%. The Ki in assay [3] was 2.69 µM; in assay [4], 0.537 µM; in assay [5], over 10 µM. In assay [9], the pD2 turned out to be 5.25.
